This is a sample that favours compounds with a hit; in the whole collection about 8.9% have one here.
HSV augment: increases HSV replication in cells; AID 1956; 0.005% of 220,000 active; maximum fold increase; HSV replication augmentation in cells, fold increase; in the data active means maximum fold increase above about 1.5; tested in PC3 cells
bCat nuc transl: alters nuclear translocation of beta-catenin in HeLa cells; nuclear translocation activity, % at 5 µM; immunofluorescence imaging; 0.3% of 190,000 active;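 active means nuclear translocation activity above 50% at 5 µM, with a well cell count of 50 or more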;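 further: per-cell ratio of nuclear to cytoplasmic median beta-catenin stain intensity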
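test system = HeLa cells, endogenous beta-catenin | dosing = single 5 µM dose plus 0.02–20 µM confirmation series | times = compound treatment 24 h, 37°C, 5% CO2 | technique = beta-catenin immunofluorescence imaging with DAPI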
L major viab: inhibitors of Leishmania major promastigote growth. Leishmania major promastigotes, resazurin fluorescence viability. 9% of 200,000 active. AID 1063. inhibition, % at 10 µM; in the data active means inhibition above about 50%;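 further: promastigotes grown with compound for 44 hours at 28 °C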
Dynein cargo inh: blocks dynein driven cargo transport along microtubules; 3617.4 mouse cells, GR-EGFP nuclear translocation imaging; test concentration mostly 20 µM; stimulated with dexamethasone, 1 µM; stronger effect = lower value; z-score, hits read low; 0.47% of 220,000 active;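 active means plate z-score of nuclear minus cytoplasmic receptor signal below a set negative limit, without overly bright fluorescence or cell loss, cut at about -3.5 in these data, passing the limit was not always enough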;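 further: z-score of nuclear minus cytoplasmic ring GR-EGFP intensity difference per well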
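Also added – dexamethasone, 1.0 µM final · Buffer or medium – tet-free, stripped-serum medium · Schedule – induction 48 h, compound 1 h, agonist 30 min · Detection – formaldehyde fixation, Hoechst nuclear stain, 10x automated fluorescence imaging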
MT stabilize HCS: microtubule stabilizers in HeLa cells. HeLa tubulin immunostaining HCS, 24 h; share of cells brighter than vehicle mean+2SD. % tubulin-high responders, % at 10 µM. 0.83% of 200,000 active;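 active means plate Z-score above 3 for both tubulin-high and condensed-nucleus cell shares, with cell loss under 80%, at 10 µM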;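 further: anti alpha tubulin signal scored within the nucleus-defined area of each cell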
Of the large screens only hits and unclear results are named; the others gave an inactive call.

COc1ccc(OC)c(-c2csc(NC(=O)Cn3[nH]c(=O)c4ccccc4c3=O)n2)c1	none
Cc1nc(-c2ccccc2)sc1C(=O)NN	none
CCc1nnc(NC(=O)c2ccc(S(=O)(=O)N3CCCCC3C)cc2)s1 (stereo unspecified)	none
Cc1ccc(NS(=O)(=O)c2ccccc2)c2c1CC(C)(C)O2	MT stabilize HCS 27
N#CC(c1ccccc1)c1ccc(C(=O)c2ccc(F)cc2)cc1 (stereo unspecified)	L major viab 59.9 (no result: bCat nuc transl)
N#C/C(=C\c1c(F)cccc1Cl)c1nn(-c2ccccc2)c(-n2cccc2)c1C#N	none (no result: L major viab, MT stabilize HCS)
CCc1nnc(NC(=O)c2ccc(S(=O)(=O)N3CCCc4ccccc43)cc2)o1	L major viab 99.3
O=S(=O)(c1cnc[nH]1)N1CCN(c2ccc(Cl)cc2)CC1	none
CCOC(=O)CCSc1nc2c(c(C(F)(F)F)c1C#N)CCC2	none
Cc1cccc(Oc2nc(CN3CCOCC3)nc3sc4c(c23)CCCC4)c1	L major viab 98.5
O=C(O)CSCC(=O)N1CCN(S(=O)(=O)c2ccccc2)CC1	none
Cc1cccc(-c2nc(CN3CCCC(C(=O)NC4CCCCC4)C3)c(C)o2)c1 (stereo unspecified)	none (no result: bCat nuc transl)
Cc1cccc(C)c1NC(=O)CSc1nnc(C)n1-c1ccccc1	none
COc1cccc(C2C=C(c3ccc(OC)cc3OC)Nc3nnnn32)c1 (stereo unspecified)	MT stabilize HCS 30 (no result: HSV augment, bCat nuc transl)
O=C(NC1CCCCC1)c1cc(Cl)ccc1[N+](=O)[O-]	none
COc1ccc(OCC(=O)NCCc2c[nH]c3ccccc23)cc1	L major viab 64
CCOC(=O)C1CCN(Cc2ccc(F)c(Br)c2)CC1	L major viab 77
O=C(Nc1ccccc1C(=O)OC1CCOC1=O)c1ccco1 (stereo unspecified)	none
CC1Sc2n(c3ccccc3[n+]2C)N=C1c1ccccc1 (stereo unspecified)	L major viab 99
O=C(c1cc2nc(-c3ccccc3)cc(-c3ccccc3)n2n1)N1CCCC1	none
COc1ccc(CCNCc2ccc(OCc3ccc(Cl)nc3)c(OC)c2)cc1OC	L major viab 90
Cc1ccccc1Nc1cc(=O)oc2ccccc12	none
C=CCc1ccccc1OCCOc1ccc([N+](=O)[O-])cc1/C=N/NC(N)=O	none
COc1cc(/C=N/n2cnnc2)ccc1OCCSc1ccc(C)cc1	L major viab 55
Cc1nc(N)nc(N)c1/C=C/C(C)(C)c1ccc(Cl)cc1	L major viab 100
CC(NC(=O)c1cccc(N2CCCC2=O)c1)c1ccc2c(c1)OCCO2 (stereo unspecified)	none
CN1CCN(Cc2cc(COCc3ccccc3)c3cccnc3c2O)CC1	L major viab 100
Cc1ccc(C(=O)N2CCN(c3ccc([N+](=O)[O-])cc3-n3cccc3)CC2)cc1	none (no result: L major viab, MT stabilize HCS)
CCOc1ccc(-c2cc(C(=O)N3CCN(c4ccccn4)CC3)c3ccccc3n2)cc1	MT stabilize HCS 24 (no result: bCat nuc transl)
CC(=O)c1c(C)[nH]c(C(=O)OCC(=O)N2CCc3ccccc32)c1C	none
COc1ccc(-c2nnc(NC(=O)c3ccc(S(=O)(=O)N4CCc5ccccc5C4)cc3)o2)cc1	L major viab 99 (no result: HSV augment)
Cc1cccn2c(=O)c(/C=C(\C#N)C(N)=O)c(N3CCN(Cc4ccc5c(c4)OCO5)CC3)nc12	L major viab 65
O=C(Cn1c(=O)c2c(ncn2Cc2ccccc2)n(Cc2ccccc2)c1=O)N1CCc2ccccc21	L major viab 100.1
O=C(Nc1cccc(-c2cn3cccnc3n2)c1)c1cccs1	L major viab 98.4
COC(=O)c1cc(OC)c(OC)cc1NCC(=O)Nc1ccc(OC)c(OC)c1	L major viab 53 (no result: bCat nuc transl)
N#CC1=C(N)OC2=C(CC/C2=C\c2ccccc2Cl)C1c1ccccc1Cl (stereo unspecified)	L major viab 73.0
CCC(CC)COC(=O)C(C#N)c1nc2ccccc2nc1N1CCN(CC)CC1 (stereo unspecified)	L major viab 100
O=C(CSc1nnc(-c2ccccc2)c(-c2ccccc2)n1)Nc1ccc(Br)cn1	L major viab 66
CCOC(=O)c1c(CN2CCN(CCO)CC2)n(C)c2cc(Br)c(OC)cc12	L major viab 54.0
COc1ccc(C(=O)NNC(=O)c2ccccn2)cc1	none
CC(C)(C)NC(=O)c1ccc2c(c1)N(CC(=O)N1CCN(c3ccc(F)cc3)CC1)C(=O)C(C)(C)O2	none
CNCC(=O)N1CCN(c2ncc(C(F)(F)F)cc2Cl)CC1	L major viab 71
Cc1ccnc(NS(=O)(=O)c2ccc(NC(=O)CSc3nc(-c4ccccc4)cc(=O)[nH]3)cc2)n1	L major viab 93.7
COc1ccc(OC)c(NC(=O)NNC(=O)CCCOc2ccc(Cl)cc2C)c1	none
Cn1c(=O)oc2cc(S(=O)(=O)NCCC(=O)Nc3ccc4c(c3)OCCO4)ccc21	none
COc1ccc(/C=C(/CC(=O)NCc2ccc(Cl)cc2)c2nc3ccccc3s2)cc1	none (no result: bCat nuc transl)
Cc1nn2cnc3sc4c(c3c2nc1=O)CCCC4	none
CN1CCN(C(=O)c2ccccc2NC(=O)c2cccs2)CC1	none
COC(=O)c1cnn(-c2nc(OC)cc(OC)n2)c1C	none
CCCCN1C2=NCCCN2c2ccccc21	none
CC(C)C[C@H](NC(=O)c1[nH]cnc1C(=O)Nc1ccc(CNC(=O)OC(C)(C)C)cc1)C(=O)OC(C)(C)C	none (no result: L major viab, MT stabilize HCS)
Cc1ccc(S(=O)(=O)N2CCOCC2)cc1C(=O)N1CCOCC1	none (no result: bCat nuc transl)
Cc1cc(C)cc(NC(=O)c2cc(C)nn2C)c1	none (no result: bCat nuc transl)
CC(=O)c1c(C)[nH]c(C(=O)CSc2nnc(-c3cccs3)n2Cc2ccccc2)c1C	L major viab 78
CC(CCc1ccccc1)NC(=O)Cc1ccc([N+](=O)[O-])cc1 (stereo unspecified)	L major viab 64.7 (no result: bCat nuc transl)
O=C(Nc1ccccc1)Nc1ccc(-n2ccc(C(F)(F)F)n2)cc1	none (no result: L major viab, MT stabilize HCS)
COc1ccc(/C=N/N2CCOCC2)cc1O	none
COc1cc(C2N(c3ccccn3)C(=O)C3CCCN32)cc(OC)c1OC (stereo unspecified)	none
O=C(N/N=C/c1c[nH]c2ccccc12)c1ccn[nH]1	none
Clc1ccccc1CSc1nncn1NC/C=C/c1ccccc1	none
Cc1c2ccccc2nc2c(F)c(NCCO)c(F)c(F)c12	none
Cc1ccc(-c2nnc(SCC(=O)NC3CCS(=O)(=O)C3)nc2-c2ccc(C)cc2)cc1 (stereo unspecified)	L major viab 78 (no result: bCat nuc transl)
CO/N=C\CC(=O)Nc1ccc(Cl)c(Cl)c1	MT stabilize HCS 25.6
COc1cccc(CC(Cc2nc3ccccc3[nH]2)c2nc3ccccc3[nH]2)c1 (stereo unspecified)	L major viab 69
O=C(Nc1nccs1)C1Cc2ccccc2CN1S(=O)(=O)c1ccc(F)cc1 (stereo unspecified)	L major viab 66
CCCc1cc2c(=O)c(-c3ccc4c(c3)OCCO4)c(C)oc2cc1OS(C)(=O)=O	L major viab 99
CCS(=O)(=O)N1CCN(C(=O)CCC2CCCC2)CC1	none
COc1ccc(-c2[nH]ncc2N=Nc2ccccc2)cc1	bCat nuc transl 89, MT stabilize HCS 19 (no result: HSV augment)
COc1ccccc1/C=C/C1(C(=O)NC2CCCC2)CC(=O)N1c1ccc(F)cc1 (stereo unspecified)	L major viab 84.8, MT stabilize HCS 19.5

Screens as filed in PubChem BioAssay.
